This note sets out measurements from ChEMBL document CHEMBL1121389, “Mono- and diaryl-2-quinuclidinylcarbinols with local anesthetic and antiarrhythmic activity” (1980).

For test [1], the system named is Canis familiaris. The test is described as follows: Heart rate of the dog was measured after drug administration to dogs. It counts as functional, Canis lupus familiaris. An outline of the steps: (§1)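 Dogs anesthetized with pentobarbital 35 mg/kg. Ouabain given iv at 40 μg/kg, then 20 μg/kg 30 min later, then 10 μg/kg every 15 min until ventricular tachycardia persisted. About 20 min after the last ouabain dose, compound given iv over 3 min, starting at 5 mg/kg. Further 5 or 10 mg/kg doses given at 15-min intervals, up to 15 or 20 mg/kg, until sinus rhythm returned. Dogs observed 2 h.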

For test [2], the species on record is Canis familiaris. Description: Number of dogs reverted ouabain induced arrhythmia. The test is classed as functional, Canis lupus familiaris. An outline of the steps:
as §1

The test system of a further test is Cavia porcellus. The test is described as follows: Local anesthetic activity using modification of the guinea pig intracutaneous wheal method. It counts as functional. The method in brief: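 Guinea pigs, four per test. Each animal received four intracutaneous injections: propranolol standard at 0.6 and 0.2%, test high dose 0.6-2% and low dose 0.2-0.67%. Wheals marked. Skin pricked with a 23-gauge needle six times inside and six times outside the wheal every 5 min up to 30 min. Activity expressed relative to propranolol with 95% confidence limits.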

The species entered for test [3] is Canis familiaris. The test is described as follows: Duration of the reversal of ouabain induced arrhythmia was measured. It counts as functional, Canis lupus familiaris. An outline of the steps:
as §1

Test [4] is filed under the species Canis familiaris. Description: Number of dogs used ouabain induced arrhythmia. It counts as functional, Canis lupus familiaris. An outline of the steps: as §1
For test [5], the species on record is Canis familiaris. Description: Concentration required to reverse ouabain induced arrhythmia in dogs. It counts as functional, Canis lupus familiaris. The method in brief: as §1
Test [6] relates to Canis familiaris. The test is described as follows: Heart rate of the dog was measured after ouabain administration to dogs. The test is classed as functional, Canis lupus familiaris. An outline of the steps: as §1
For test [7], the species on record is Canis familiaris. The test is described as follows: Concentration of ouabain required to induce arrhythmia in dogs. It counts as functional, Canis lupus familiaris. An outline of the steps: as §1
The species entered for test [8] is Canis familiaris. Description: Number of dogs reverted in ouabain induced arrhythmia. It counts as functional, Canis lupus familiaris. The method in brief:
as §1

Test [9] is filed under the species Canis familiaris. Description: Number of dogs used in ouabain induced arrhythmia. The test is classed as functional, Canis lupus familiaris. An outline of the steps:
as §1

For `COc1ccc(Br)cc1C(O)(c1cc(Br)ccc1OC)C1CC2CCN1CC2` (stereo not drawn), the Heart rate in the test on Canis familiaris [1] amounted to 162 min⁻¹; in the test with Canis familiaris [6], 210 min⁻¹. The “No. of dogs reverted” value in the test listed under Canis familiaris [2] is recorded as 1. Also, in the test on Cavia porcellus, the Activity stood at 0.92. The Duration of reversal in the test filed under Canis familiaris [3] is >120 min. Moreover, the “No. of dogs used” value in the test listed under Canis familiaris [4] was found to be 1. Also, in the test listed under Canis familiaris [5], the Dose was found to be 10 mg/kg. For the same compound, the Ouabain in the test filed under Canis familiaris [7] is 70 µg/kg.

Consider `COc1ccc(C(O)(c2ccc(OC)cc2)C2CC3CCN2CC3)cc1` (stereo not drawn), for which the values for the Heart rate in the test with Canis familiaris [1] and with Canis familiaris [6] were 168 min⁻¹ and 240 min⁻¹, respectively. Also, the “No. of dogs reverted” value in the test filed under Canis familiaris [2] is 1. Further, in the test with Cavia porcellus, the Activity is recorded as 0.54. In the test listed under Canis familiaris [3], the Duration of reversal is on record as 14 min. Also, the “No. of dogs used” value in the test listed under Canis familiaris [4] came to 1. For the same compound, the Dose in the test filed under Canis familiaris [5] was found to be 5 mg/kg. The same compound registered an Ouabain in the test filed under Canis familiaris [7] of 60 µg/kg.

In the case of `OC(c1ccco1)(c1ccco1)C1CC2CCN1CC2` (stereo not drawn), the Heart rate with Canis familiaris [1] stood at 180 min⁻¹; in the test with Canis familiaris [6], 240 min⁻¹. Moreover, the “No. of dogs reverted” value in the test filed under Canis familiaris [2] was 1. In addition, the Activity in the test with Cavia porcellus is listed as 0.27. In addition, the Duration of reversal in the test listed under Canis familiaris [3] is >120 min. For the same compound, the “No. of dogs used” value in the test listed under Canis familiaris [4] is 1. Moreover, the Dose in the test filed under Canis familiaris [5] is 15 mg/kg. This compound also registered an Ouabain in the test listed under Canis familiaris [7] of 70 µg/kg.

For `COc1ccc([C@](O)(c2cc(Br)ccc2OC)C2CC3CCN2CC3)cc1` (stereo partly drawn), the Heart rate is 160 min⁻¹ in the test on Canis familiaris [1] and 180 min⁻¹ in the test with Canis familiaris [6]. For the same compound, the “No. of dogs reverted” value in the test listed under Canis familiaris [2] was 0. In addition, the Activity in the test on Cavia porcellus was 1.2. The Duration of reversal in the test listed under Canis familiaris [3] is recorded as 0 min. In addition, the “No. of dogs used” value in the test listed under Canis familiaris [4] is 1. Besides, the Dose in the test filed under Canis familiaris [5] came to 15 mg/kg. The compound also displayed an Ouabain in the test filed under Canis familiaris [7] of 100 µg/kg.

On to `OC(c1ccccc1)(c1ccccc1)C1CC2CCN1CC2` (stereo not drawn), for which the Heart rate with Canis familiaris [1] was determined as 186 min⁻¹; in the test with Canis familiaris [6], 228 min⁻¹. Moreover, in the test listed under Canis familiaris [2], the “No. of dogs reverted” value came out at 2. In addition, the Activity with Cavia porcellus was 0.85. The Duration of reversal in the test listed under Canis familiaris [3] is on record as >120 min. Also, the “No. of dogs used” value in the test listed under Canis familiaris [4] was 2. The compound further came in with a Dose in the test filed under Canis familiaris [5] of 5 mg/kg. This compound also showed an Ouabain in the test listed under Canis familiaris [7] of 70 µg/kg.

On to `OC(c1ccccc1)(c1nccs1)C1CC2CCN1CC2` (stereo not drawn), for which the Heart rate in the test on Canis familiaris [1] was 150 min⁻¹; with Canis familiaris [6], 207 min⁻¹. In the test listed under Canis familiaris [2], the “No. of dogs reverted” value turned out to be 1. The compound further returned an Activity with Cavia porcellus of 0.25. Besides, in the test filed under Canis familiaris [3], the Duration of reversal is >120 min. Moreover, in the test filed under Canis familiaris [4], the “No. of dogs used” value is recorded as 2. The Dose in the test filed under Canis familiaris [5] was 6.4 mg/kg. In addition, the Ouabain in the test filed under Canis familiaris [7] was found to be 75 µg/kg.

Take `O[C@H](c1ccccc1)[C@@H]1CC2CCN1CC2` (relative stereo): in the test on Cavia porcellus, the Activity is 0.25.

As to `Cn1ccnc1[C@@H](O)[C@@H]1CC2CCN1CC2` (relative stereo), the Activity with Cavia porcellus is on record as 0.61.

In the test on Cavia porcellus, `O[C@H](c1ccncc1)[C@@H]1CC2CCN1CC2` (relative stereo) returned an Activity of 0.08.

Consider `O[C@H](c1ccc(Cl)cc1)[C@@H]1CC2CCN1CC2` (relative stereo), for which the Heart rate stood at 160 min⁻¹ in the test with Canis familiaris [1] and 222 min⁻¹ with Canis familiaris [6]. In the test listed under Canis familiaris [2], the “No. of dogs reverted” value is 0. The compound also had an Activity in the test with Cavia porcellus of 0.43. Moreover, in the test filed under Canis familiaris [3], the Duration of reversal came out at 0 min. In the test filed under Canis familiaris [4], the “No. of dogs used” value amounted to 1. The Dose in the test listed under Canis familiaris [5] amounted to 15 mg/kg. This compound returned an Ouabain in the test listed under Canis familiaris [7] of 70 µg/kg.

In the test with Cavia porcellus, `Cc1ccc([C@@H](O)[C@@H]2CC3CCN2CC3)cc1` (relative stereo) gave an Activity of 0.23.

Turning to `CC(C)(C)[C@@H](O)[C@@H]1CC2CCN1CC2` (relative stereo), the Activity in the test on Cavia porcellus stood at 0.13.

In the test on Cavia porcellus, `O[C@H](c1ccco1)[C@@H]1CC2CCN1CC2` (relative stereo) yielded an Activity of 0.09.

Turning to `O[C@H](C1=C2C=CC=CC(=CC=C1)C2)[C@@H]1CC2CCN1CC2` (relative stereo), the figures for the Heart rate with Canis familiaris [1] and in the test on Canis familiaris [6] were 156 min⁻¹ and 216 min⁻¹, respectively. Also, the “No. of dogs reverted” value in the test filed under Canis familiaris [8] turned out to be 1. This compound registered an Activity with Cavia porcellus of 0.99. For the same compound, in the test filed under Canis familiaris [3], the Duration of reversal was >120 min. Further, in the test filed under Canis familiaris [5], the Dose stood at 15 mg/kg. Besides, in the test listed under Canis familiaris [9], the “No. of dogs used” value is listed as 1. Moreover, the Ouabain in the test listed under Canis familiaris [7] came to 70 µg/kg.

Take `O[C@@H](c1ccccc1)[C@@H]1CC2CCN1CC2` (relative stereo): the Activity with Cavia porcellus was 0.18.

Take `O[C@H](c1nccs1)[C@@H]1CC2CCN1CC2` (single isomer, unassigned): in the test on Cavia porcellus, the Activity is on record as 0.8.

With `Cc1ccc(C(O)(c2ccc(C)cc2)C2CC3CCN2CC3)cc1` (stereo in doubt; 21), the Heart rate with Canis familiaris [1] turned out to be 134 min⁻¹; in the test on Canis familiaris [6] it was 220 min⁻¹. Further, the “No. of dogs reverted” value in the test filed under Canis familiaris [2] is 3. The same compound registered an Activity in the test with Cavia porcellus of 0.86. Moreover, the Duration of reversal in the test filed under Canis familiaris [3] stood at 85 min. In the test filed under Canis familiaris [4], the “No. of dogs used” value stood at 3. For the same compound, in the test listed under Canis familiaris [5], the Dose was determined as 11.7 mg/kg. This compound also yielded an Ouabain in the test filed under Canis familiaris [7] of 83 µg/kg.

Regarding `CCN(CC)CC(=O)Nc1c(C)cccc1C` [LIDOCAINE], the Heart rate in the test on Canis familiaris [1] is 169 min⁻¹; in the test with Canis familiaris [6] it was 223 min⁻¹. The “No. of dogs reverted” value in the test filed under Canis familiaris [2] turned out to be 5. In the test with Cavia porcellus, this compound gave an Activity of 0.66. Besides, the Duration of reversal in the test filed under Canis familiaris [3] is 51 min. In addition, the “No. of dogs used” value in the test filed under Canis familiaris [4] is listed as 5. In the test filed under Canis familiaris [5], this compound returned a Dose of 5 mg/kg. In the test filed under Canis familiaris [7], this compound yielded an Ouabain of 74 µg/kg.

In the case of `CC(C)NCC(O)COc1cccc2ccccc12` (stereo not drawn) [PROPRANOLOL], the Heart rate in the test on Canis familiaris [1] was found to be 138 min⁻¹; with Canis familiaris [6], 211 min⁻¹. Also, the “No. of dogs reverted” value in the test filed under Canis familiaris [2] came to 5. The Duration of reversal in the test filed under Canis familiaris [3] was 80 min. For the same compound, the “No. of dogs used” value in the test listed under Canis familiaris [4] is reported as 5. Besides, the Dose in the test listed under Canis familiaris [5] stood at 5 mg/kg. In the test listed under Canis familiaris [7], this compound displayed an Ouabain of 72 µg/kg.

As to `C=C[C@H]1CN2CC[C@H]1C[C@@H]2[C@@H](O)c1ccnc2ccc(OC)cc12` [QUINIDINE], the results for the Heart rate in the test with Canis familiaris [1] and in the test with Canis familiaris [6] were 170 min⁻¹ and 211 min⁻¹, respectively. Moreover, the “No. of dogs reverted” value in the test filed under Canis familiaris [2] is given as 10. This compound also gave an Activity in the test on Cavia porcellus of 1.15. Moreover, the Duration of reversal in the test filed under Canis familiaris [3] came out at 31 min. For the same compound, in the test filed under Canis familiaris [4], the “No. of dogs used” value was 13. In addition, in the test listed under Canis familiaris [5], the Dose was 9 mg/kg. For the same compound, the Ouabain in the test listed under Canis familiaris [7] is 59 µg/kg.
